# In the library only some 3.7% were active in any assay of this set; here they are far more common.
# hERG rescue: compounds protecting human hERG from proarrhythmic drug block; Q12809; CHO-hERG, FluxOR thallium flux, dofetilide IC70 present; activation (rescue from dofetilide block), less the hit threshold, % at 10 µM; hit rate 0.51% among 310,000;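 active = activation above the mean of controls blocked by dofetilide plus 5 SD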;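 note: thallium influx through hERG after potassium depolarization seen as dye fluorescence rise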
# KCNQ1 inh: inhibitors of human KCNQ1 potassium channel; P51787; CHO-K1 KCNQ1, FluxOR thallium flux fluorescence; stronger effect = higher value; B-score at 10 µM; hit rate 1.3% among 310,000;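 active = compounds whose thallium flux B-score, printed positive for inhibition, exceeds three library SD while starting fluorescence stays within three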;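 note: channel opened by potassium depolarization with thallium stimulus after 20 min compound exposure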
# Target sequence (P51787 whole entry, looked up): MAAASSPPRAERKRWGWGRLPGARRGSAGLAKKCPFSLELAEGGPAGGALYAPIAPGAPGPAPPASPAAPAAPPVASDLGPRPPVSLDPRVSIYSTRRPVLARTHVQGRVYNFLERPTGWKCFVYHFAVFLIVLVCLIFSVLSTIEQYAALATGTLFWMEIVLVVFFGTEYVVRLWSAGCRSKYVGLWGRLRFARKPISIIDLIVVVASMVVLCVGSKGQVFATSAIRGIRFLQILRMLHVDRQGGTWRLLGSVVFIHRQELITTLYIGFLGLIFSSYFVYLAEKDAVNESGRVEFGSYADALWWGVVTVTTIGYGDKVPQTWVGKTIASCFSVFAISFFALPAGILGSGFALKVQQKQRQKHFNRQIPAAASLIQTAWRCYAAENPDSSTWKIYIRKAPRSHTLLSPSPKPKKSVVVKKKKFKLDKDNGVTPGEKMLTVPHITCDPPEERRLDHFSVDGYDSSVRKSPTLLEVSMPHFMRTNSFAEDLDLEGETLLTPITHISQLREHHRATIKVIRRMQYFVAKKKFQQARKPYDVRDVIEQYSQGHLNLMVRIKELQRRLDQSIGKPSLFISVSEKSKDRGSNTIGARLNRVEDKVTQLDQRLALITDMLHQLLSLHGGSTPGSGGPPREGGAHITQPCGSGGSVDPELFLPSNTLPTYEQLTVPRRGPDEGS
# KCNK9 inh: inhibitors of human KCNK9 two-pore domain potassium channel; HEK293 KCNK9, FluxOR thallium flux fluorescence; stronger effect = lower value; B-score at 10 µM; hit rate 1.2% among 310,000;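 active = ratio B-score over 3 SD below the library mean, with starting fluorescence within 5 SD of its mean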;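 note: negative B-score means less thallium flux so channel inhibition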
# Kir21 block: inhibitors of mouse Kir2.1 inward-rectifier potassium channel. P35561. HEK293-Kir2.1, FluxOR thallium flux fluorescence; stronger effect = lower value. B-score at 10 µM. hit rate 0.85% among 310,000. AID 1672;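 active = fluorescence ratio B-score at or below minus 3 SD of library scores, with starting-brightness B-score within 2 SD, cut at about -4.2 in these data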;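 note: channel flux triggered by added potassium and thallium sulfate stimulus; B-score of peak minus minimum fluorescence over baseline after thallium stimulus; more negative B-score means stronger Kir2.1 block with less thallium influx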
# KCNK3 block: human KCNK3 channel inhibition, primary screen | hit rate 0.84% among 340,000 | O14649 | AID 602410 | B-score at 10 µM | CHO-KCNK3 thallium flux, FluxOR fluorescence; stronger effect = lower value;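 active = B-score under library mean minus 4 SD, starting fluorescence ratio at most library mean plus 5 SD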;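 note: more negative B-score means stronger inhibition of thallium flux through KCNK3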
# KCNQ1 pot: potentiators or activators of human KCNQ1 potassium channel; P51787; CHO-K1 KCNQ1, thallium flux FluxOR fluorescence; stronger effect = higher value; B-score at 10 µM; hit rate 0.35% among 310,000;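 active = fluorescence ratio B-score, a plate-corrected score, at least three library SD, with initial intensity B-score within 5 SD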
#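 Assay system: CHO-K1 cells stably expressing KCNQ1. Medium: assay buffer for compound exposure, DMSO matched across wells. Timing: 37 °C overnight plating, 90-min dark dye load, 20-min compound pretreatment. Signal: kinetic FluxOR fluorescence, 10 s baseline plus 110 s post-stimulus.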
# * marks the source's active call; other numbers are inactive results; i = inactive; x = no result given.
SMILES,hERG rescue,KCNQ1 inh,KCNK9 inh,Kir21 block,KCNK3 block,KCNQ1 pot
CC(C)(C)c1ccccc1OCCOCCNCc1ccccc1,-7.4,i,i,-9.28*,i,i
O=C(Nc1ncc([N+](=O)[O-])s1)c1ccccc1Br,-13.3,8*,i,-0.62,i,i
Cc1ccc2nc3c(c(Nc4ccc5c(c4)OCCO5)c2c1)CCC3,-24.0,i,i,-5.63*,i,i
CCCNC(=O)NS(=O)(=O)c1ccc(Cl)cc1,-6.0,i,i,0.31,i,i
COc1cccc(CC2(CO)CCCN(Cc3ccc(C)s3)C2)c1 (stereo unspecified),-4.5,i,i,-2.03,i,i
C=CCn1c(SCC(=O)c2ccc(Cl)cc2)nnc1-c1ccc2c(c1)OCO2,-17.2,i,i,-5.42*,i,i
CC(C)(C)S(=O)N1Cc2cc(CO)ccc2[C@@H]1CCO (stereo partly specified),x,x,x,x,i,x
CCCCCCCNC(=O)c1ccc(N2CCC3(CC2)OCCO3)c([N+](=O)[O-])c1,-0.5,i,-6.83*,0.67,i,i
O=C(/C=C/c1ccccc1Cl)N(Cc1cccs1)C1CCS(=O)(=O)C1 (stereo unspecified),-5.6,i,-7.5*,1.69,i,i
Cc1cccc(CSc2ccc(S(=O)(=O)N3CCCC3)cn2)c1,x,x,x,x,i,x
COc1ccccc1N(CC(=O)N/N=C/c1ccc(OCC(=O)NCc2ccco2)cc1)S(=O)(=O)c1ccc(C)cc1,-11.5,i,i,-0.72,i,i
OCCC1CN(Cc2ccccc2OC2CCCC2)CCN1Cc1ccsc1 (stereo unspecified),-9.1,i,i,-4.45*,i,i
Cc1cc(C)nc(N/N=C/c2ccccc2Cl)n1,-8.3,i,i,0.82,i,i
O=C(c1ccccc1)N1N=C(c2ccccc2O)CC1c1ccccc1 (stereo unspecified),-5.1,i,i,0.31,i,i
CNC(=O)c1nnsc1S(=O)c1ccc(Cl)cc1 (stereo unspecified),-20.6,i,i,-7.62*,i,13*
COc1cc(/C=C(\C#N)C(=O)NCCc2ccccc2)cc(OC)c1O,-9.3,i,i,-0.13,i,i
COc1ccc(C2c3ccc4ccccc4c3Oc3ncn(CCO)c(=N)c32)cc1 (stereo unspecified),-13.2,i,i,-5.21*,i,i
CC(C)(C)c1ccccc1NC(=O)CN1C(=O)NC2(CCCCCC2)C1=O,x,x,x,x,i,x
O=C(OCCN1C(=O)c2ccccc2C1=O)c1cc(S(=O)(=O)N2CCOCC2)ccc1F,-8.9,i,i,-0.85,i,i
CCOc1ccc(OCC)c(NC(=O)CCCN2C(=O)c3cccnc3C2=O)c1,7.5*,i,i,0.1,i,i
O=[N+]([O-])c1cccc(/C=C/C=N/Nc2nc(N3CCCCC3)nc(N3CCCCC3)n2)c1,1.4,6*,i,-1.3,i,i
CCSc1nc(C(F)(F)F)cc(=O)n1-c1ccccc1,-15.1,i,i,-2.77,i,i
COc1ccc(/C=N/NC(=O)Nc2cccc3nsnc23)cc1OC,-13.4,i,-6.58*,-1.28,i,i
CCOC(=O)c1sc2ncnc(NCC(c3cccs3)N(C)C)c2c1C (stereo unspecified),20.3*,i,i,2.46,i,55*
O=C(O)c1ccccc1C(=O)c1ccc2c(c1)CCC2,-3.8,i,i,0.2,i,i
SMILES,hERG rescue,KCNQ1 inh,KCNK9 inh,Kir21 block,KCNK3 block,KCNQ1 pot
CCOc1ccccc1NC(=O)c1ccccc1-c1ccccc1,-4.1,i,i,-4.85*,i,i
CCOc1ccc(CCNC(=O)C2(c3ccccc3)CC2)cc1OCC,-6.0,i,i,-4.52*,i,i
CC(=O)N1c2ccc(S(=O)(=O)N3CCC(C(=O)N4CCC(C)CC4)CC3)cc2CC1C (stereo unspecified),-6.4,i,i,-1.22,i,i
COc1cc(NC(=O)COc2cc(O)c3c(c2)OC(C)(C)CC3=O)cc(OC)c1,-5.0,i,i,-0.08,i,i
O=C(Nc1nc2n(n1)C(c1ccccc1)CC(c1ccc(Cl)cc1)N2)c1ccco1 (stereo unspecified),-4.2,i,-6.95*,-0.04,i,i
Cc1ccc(S(=O)(=O)/N=C2/NC(=O)/C(=C/c3ccc(Br)o3)S2)cc1,-2.0,i,i,-0.37,i,i
COc1ccc(C(CNC(=O)Cc2ccccc2F)N2CCCCC2)cc1 (stereo unspecified),6.3*,i,i,-1.81,i,i
CC(=O)Nc1c(C(=O)O)ccc(C)c1OCc1ccccc1,x,x,x,x,i,x
COc1ccc(-n2c(-c3ccc(Cl)cc3)c[n+]3c2CCCCC3)cc1,-20.1,i,i,1.35,i,i
COc1ccc(Nc2c3c(nc4ccc(C)cc24)CCC3)cc1,-10.4,8*,i,-3.84,i,i
CC(C)c1ccc(/C=C(\NC(=O)c2ccccc2)C(=O)NCCN2CCOCC2)cc1,-6.7,i,i,-1.07,i,i
Cc1ccsc1CN(C)C(=O)CN1C(=O)NC(c2ccccc2)(c2ccccc2)C1=O,x,x,x,x,i,x
COc1ccc(Cl)cc1N(C)C(=O)CCNC(=O)Cn1cnc2ccccc2c1=O,5.0*,i,i,-0.27,i,i
CCn1c(C)c(C)c2cc(C(=O)Nc3cccc(Cl)c3)ccc21,-17.6,6*,i,0.19,i,i
O=C(CN1CCN(c2ccccc2)CC1)Nc1ccncc1,-0.7,i,i,-1.64,i,i
O=C(COC(=O)c1ccc2c(c1)OCO2)NC1CCCCC1,x,x,x,x,i,x
COC(=O)Cn1cnc2c1c(=O)n(C)c(=O)n2C,-3.6,i,i,-0.74,i,i
CCOc1ccc(/C=C2/SC(=O)NC2=S)cc1,37.1*,i,i,2.27,i,112*
CC1CCN(C(=O)COC(=O)CCC(=O)c2ccc(Cl)cc2)CC1,x,x,x,x,i,x
Cc1ccc(-n2nc3c(N4CCC(C(=O)NCc5ccccc5C)CC4)nnc(C)c3c2C)cc1,-8.8,7*,i,-1.48,i,i
COc1ccc(S(=O)(=O)NCCSc2ccc(C)cc2)cc1OC,-4.7,i,i,-5.25*,i,i
CCCn1c(-c2cccs2)nc2ccccc21,-7.6,i,i,-0.43,i,i
COc1ccc(N(Cc2cc3cccc(C)c3[nH]c2=O)S(=O)(=O)c2ccc(Cl)cc2)cc1,-9.1,i,-7.5*,0.52,i,i
CC(=O)c1c(C)[nH]c(C(=O)Nc2ccc(F)cc2F)c1C,-14.8,i,i,-0.84,i,i
CCc1ccc(/C=C/C(=O)C2C(=O)c3ccccc3C2=O)cc1,27.6*,i,i,-1.1,i,28*
CN(C)C(=O)CN1CCN(C(=O)CCl)CC1,5.1*,i,i,-0.8,i,i

# High-throughput results: PubChem, Johns Hopkins Ion Channel Center
